Compound activity (PubChem BioAssay)
SUMO Mot1 rescue: SUMOylation pathway inhibition by Mot1-301 growth rescue. S. cerevisiae Mot1-301 growth rescue, ATP luminescence, 38.5C; percent above DMSO median, 100 means doubled. growth rescue, % at 18.8 µM. 320,000 compounds, 1% hits. AID 2716;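 active means every valid replicate shows activation above 250% relative to neutral control wells; inactive means the rest, any valid replicate at or below 250%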;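 further: OY570 slx delta 5 strain wells were the positive control but not used for scaling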
CSC inhib: blocks cancer stem cells; 300,000 compounds, 1.1% hits; inhibition, % at 7.5 µM; AID 2717; cancer stem cell-like cells viability, luminescence; in the data active means inhibition above about 75%; inconclusive means no clear call, values can overlap the other calls; tested in HMLE shEcad cells
WT yeast gro inh: growth inhibition of WT yeast, mitochondrial fusion screen; mitochondrial fusion phenotypic screen, WT strain; inhibition, % at 10 µM; 190,000 compounds, 2.1% hits; in the data active means inhibition above about 58%; tested in S. cerevisiae
T cruzi repl: blocks replication of Trypanosoma cruzi | T. cruzi beta-gal in NIH3T3, luminescence, 90 h | inhibition, % (no concentration beside the values) | 300,000 compounds, 1.4% hits | AID 1885;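 active means mean inhibition across valid replicates above about 55%, limit read from the data; inconclusive means mean below that limit but half or more replicates reach it; inactive means mean below it, under half of replicates reach it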;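 further: signal also drops with host cell toxicity which is not excluded here; 0% = plate median of DMSO wells and 100% = zero luminescence signal; higher percent means less beta-gal luminescence so fewer parasites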
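Test system: β-gal T. cruzi (Tulahuen C4) inside NIH/3T3 cells / Quantity: 5,000 cells/well / Measured by: luminescence from GalScreen with 0.05% NP40, read after 60 min / Medium: DMEM plus 2% FBS / Measure: parasite load inhibition, % / Reagent: Tulahuen C4 trypomastigotes, 5000/well / Schedule: co-culture of at least 90 h after 3 h attachment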
Efflux pump inh: blocks antifungal efflux pumps in multiplex yeast assay | S. cerevisiae Candida pump triplex, Nile Red efflux | inhibition, % at 10 µM | 330,000 compounds, 0.44% hits | AID 485275;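 active means plate passing quality check with inhibition over a set limit, or well fluorescence over plate mean plus 4 SD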;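 further: Nile Red retained in pooled yeast measured as flow cytometry median fluorescence; 0% = buffer negative control and 100% = Enniatin B positive control; higher means more Nile Red kept so more efflux inhibition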
Beta cell apopt: beta cell apoptosis inhibition. INS-1E cytokine-induced death, ATP luminescence, 48 h; percent of positive-control rescue, neutral wells zero. protection from apoptosis, % (concentration not given with the values). 300,000 compounds, 0.8% hits;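 active means Every replicate reaches about 75%, or at least half do and their mean reaches it too, limit read from the data; inconclusive means At least half of replicates reach the limit but their mean does not; inactive means Under half of replicates reach the limit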;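 further: 0% = cytokine-treated negative control wells and 100% = positive control rescue; higher means more ATP so stronger rescue from cytokine killing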
Numbers without * were called inactive; ? = inconclusive; · = no result given. Sampled rows, rich in hits. Any-hit rate of the full collection: about 4.8%.

SMILES | SUMO Mot1 rescue | CSC inhib | WT yeast gro inh | T cruzi repl | Efflux pump inh | Beta cell apopt
O=C(c1ccc(-c2ccc(Cl)cc2)o1)N1CCN(c2ccc([N+](=O)[O-])cc2Cl)CC1 | 5.3 | 43.0 | 17.2 | 46.1 | 0.0 | 113.3*
CCn1ncc(CN2CCCC(CNC(=O)c3ccc(F)cc3)C2)c1C (stereo unspecified) | -5.2 | -5.4 | 1.8 | 73.4* | -0.2 | -2.7
O=C(c1ccc(F)cc1)N1CCN(C2CCC(c3ccccc3)CC2)CC1 (stereo unspecified) | 243.5 | 45.0 | -53.8 | 49.2 | -0.1 | 5.0
COCCC(=O)N1CCCC(CNS(=O)(=O)c2ccc(OC)cc2)C1 (stereo unspecified) | · | -4.9 | -16.0 | -7.4 | 0.0 | -1.5
Cc1ccc(-c2cc(C(=O)NCc3ccco3)no2)cc1 | -8.9 | -4.9 | -16.2 | -13.0 | 0.0 | 4.6
CC(C)(C)n1cn[nH]c1=S | 76.5 | -12.1 | · | -11.6 | 0.1 | ·
CCOc1ccc2c(c1)-c1c(ssc1=S)C(C)(C)N2C(=O)c1ccco1 | -6.4 | 85.1* | 37.3 | -18.8 | -1.5 | 10.6
Cc1ccc(C(C)C)c(OCC#CCN2CCOCC2)c1 | 0.2 | · | · | -0.1 | 0.1 | ·
Cc1ccc(S(=O)(=O)NCc2ccncc2)cc1C | -5.7 | -11.3 | -16.6 | -79.4 | 0.1 | 89.5*
Cc1cc(Nc2cccc([N+](=O)[O-])c2)n2c(nc3ccccc32)c1C#N | -12.1 | 83.1* | 9.6 | 76.2* | 0.0 | 107.7*
O=C(CN(c1ccc(Cl)cc1)S(=O)(=O)c1ccc(Cl)c([N+](=O)[O-])c1)NCCc1ccccc1 | 7.7 | 57.8 | -0.7 | 74.5* | -0.1 | 11.0
O=c1c2ccccc2ncn1CCOCCOc1ccc([N+](=O)[O-])cc1 | -4.7 | 4.2 | 10.6 | -0.5 | 0.2 | 3.0
Clc1ccc(OCCOCCN2CCc3ccccc3C2)c(Cl)c1 | 4.7 | 42.3 | 69.9* | 58.9* | -0.1 | 2.5
CCOC(=O)c1c(NC(=O)C2CCN(S(=O)(=O)c3cccs3)CC2)sc(C)c1C | -11.6 | -4.7 | 74.5* | 22.6 | 0.1 | -0.1
Nc1[nH]n2c(=O)c3c(nc2c1N=Nc1ccccc1)CCCC3 | 17.5 | · | 80.1* | 9.1 | 0.2 | 28.0
Cc1ccc(-n2nc(C)cc2Nc2ncc(Cl)cc2Cl)cc1 | -6.9 | -19.2 | 73.7 | 5.0 | -0.2 | -3.5
CCOC(=O)C1=CN(Cc2cccc(F)c2)S(=O)(=O)NC1c1cccc(OC)c1 (stereo unspecified) | · | · | · | · | 0.2 | ·
CCOc1ccc(Nc2oc(-c3ccc(Cl)cc3)nc2C#N)cc1 | -4.1 | 30.6 | 14.9 | 6.0 | -0.2 | 2.1
CN1CCN(C(=O)c2ccccc2NC(=O)CCN2C(=O)c3ccccc3C2=O)CC1 | 336.2* | -6.7 | -2.9 | 2.0 | 0.0 | -0.5
Nc1ccccc1Nc1cc(-c2ccccc2)nn1-c1cccc(Cl)c1 | 30.3 | 39.9 | 67.7* | 58.3* | -0.1 | 11.5
CCC(C)(C)n1nnnc1C(c1ccc(C)cc1)N1CCN(Cc2cccnc2)CC1 (stereo unspecified) | 2.4 | -5.0 | -6.4 | 10.6 | 0.0 | ·
CCOC(=O)c1c(NC(C)=O)sc2c1CCC(C=O)=C2Sc1ccccc1 | -19.6 | 88.8* | -0.5 | 4.5 | 0.2 | -2.3
CC1=Nc2ccc(Br)cc2C(c2ccccc2)N1CC(=O)NN (stereo unspecified) | · | -16.0 | 8.4 | -1.4 | 0.1 | -9.2
OC(CN1CCN(C(c2ccccc2)c2ccccc2)CC1)c1ccccc1 (stereo unspecified) | -23.3 | 0.8 | · | 1.0 | 0.6 | 1.8
COc1ccc2c([N+](=O)[O-])c(Cl)[nH]c2c1 | 7.7 | -6.1 | -16.3 | -14.7 | 0.1 | -3.3
SMILES | SUMO Mot1 rescue | CSC inhib | WT yeast gro inh | T cruzi repl | Efflux pump inh | Beta cell apopt
Cc1ccc(C(=O)N2CCC(C(=O)c3c(C)cc(C)cc3C)CC2)cc1 | 29.8 | -14.2 | · | 21.8 | 0.1 | 1.9
COc1ccc(N(CC(=O)N2CCC(Cc3ccccc3)CC2)S(C)(=O)=O)cc1 | -1.1 | 5.8 | 29.8 | -3.3 | -0.1 | -1.8
CCCc1ccc(Oc2c(-c3ccc(O)c(C)c3O)n[nH]c2C)cc1 | 63.8 | 100.1* | 89.7* | 13.9 | 0.1 | 4.7
O=S(=O)(c1cccs1)N1CN(Cc2ccco2)c2nc3ccccc3nc21 | 38.4 | 28.9 | · | 8.6 | 0.7* | -2.5
COC(=O)c1ccc(-n2c(C)cc(C(=O)CSc3ccc(NC(C)=O)cc3)c2C)cc1 | 2.6 | -6.9 | 34.2 | -0.8 | 0.7 | ·
CC1(C)CCN2CCC(C)(C)c3c(O)ccc1c32 | 39.8 | 131.3* | · | 50.2 | 0.1 | 110.7*
COc1ccc([C@H]2CC(=O)C=C(c3ccc(Oc4ccccc4)cc3)C2)cc1OC | 1.0 | 3.8 | · | · | 0.3 | 11.3
CC1CCN(c2nc(-c3ccncc3)nc3ccccc23)CC1 | · | -4.6 | -63.8 | 51.0 | 0.1 | 8.0
Cc1ccc(OCCn2cnc3cc([N+](=O)[O-])ccc3c2=O)cc1 | 386.8 | 2.9 | 7.0 | 71.7* | 0.1 | -1.5
CC(=O)Nc1ccccc1/C=C/c1ccc2c(C)cc(C)c(O)c2n1 | 157.5 | 0.5 | 77.3* | -12.5 | 0.9 | 36.9
COc1ccccc1/C=C1\SC(=S)N(CCC(=O)NC2=NCCS2)C1=O | 1.7 | -0.5 | 2.6 | 13.6 | 0.0 | -12.7
CCCNC(=O)CCn1cc(-c2ccc(OC)cc2)nc1-c1ccncc1 | -7.9 | -3.9 | · | -26.0 | -0.1 | -1.1
COc1cccc(CN2CCCC(CNC(=O)c3ccc(F)cc3)C2)c1OC (stereo unspecified) | -14.3 | 14.7 | 8.4 | 68.4* | 0.1 | -2.9
Cn1c(C(=O)OC(C(=O)NC2CCCCC2)c2ccncc2)cc2sccc21 (stereo unspecified) | -14.5 | 2.8 | -2.3 | 57.6* | 0.2 | 4.6
Cc1oc(-c2ccccc2Cl)nc1CN1CCCC1c1ccc(F)cc1 (stereo unspecified) | 11.3 | 3.6 | 30.8 | 30.9 | 0.0 | -0.3
CCCCN1C2=C(C(=O)CCC2)C(c2ccc(Cl)c(Cl)c2)C2=C1c1ccccc1C2=O (stereo unspecified) | -7.2 | 31.7 | 67.4* | 53.2 | 0.1 | 62.1
Fc1ccccc1N=C1NN=C(c2ccccc2)CS1 | -26.9 | 46.5 | 26.8 | 4.0 | 0.4 | 97.4*
c1ccc2cc(OCCCn3ccnc3)ccc2c1 | 258.1 | -14.1 | · | 62.8* | -0.1 | -3.5
O=C(CCl)N(CCc1ccccc1)CCc1ccccc1 | -16.1 | · | · | 56.2* | 0.1 | 3.3
Cc1ccc(NC(=O)c2cccc(-n3cnnn3)c2)cc1Cl | -1.4 | · | · | · | 0.2 | 5.1
C=CCn1c(O)c(N=Nc2ccccc2)c2ccccc21 | -11.3 | -1.5 | · | -9.3 | 0.1 | -5.5
O=C1CSC(c2ccccc2)N1Cc1ccccc1 (stereo unspecified) | -12.1 | -11.2 | · | -5.6 | -0.1 | 0.6
